Results from ChEMBL document CHEMBL1144707, “Antiparasitic, antineuroinflammatory, and cytotoxic polyketides from the marine sponge Plakortis angulospiculatus collected in Brazil” (J Nat Prod, 2008).
In brackets after ≈: the same amount, converted by molar mass. Activity calls are given as the source filed them. No cut-off for these calls is given here.

Test system: not listed separately
Assay: Selectivity index, ratio of IC50 for human macrophages to IC50 for antileishmanial activity against Leishmania chagasi intracellular amastigotes
Format: functional
Settings: not given
Outline: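 Ratio of macrophage cytotoxicity IC50 (MTT, 48 h) to IC50 against L. chagasi intracellular amastigotes.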

Compound | Selectivity index
CC/C=C/[C@H](CC)C/C(=C/[C@@]1(CC)C[C@H](CC)[C@H](CC(=O)O)OO1)CC [PLAKORTIDE N] | 31.7

Test system: Leishmania chagasi
Assay: Induction of morphological changes in Leishmania chagasi promastigotes assessed as increase in vacuoles at 17 ug/ml after 3 hrs by electron microscopy
Format: functional, organism-based
Settings: not given
Outline: (§1)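 Promastigotes (kept in M-199 with 10% calf serum and 0.25% hemin at 24 °C) incubated with compound at 17 µg/mL at 24 °C for 0, 1, 3, 5 or 7 h. Cells then processed for transmission electron microscopy and compared with an untreated control for ultrastructural changes.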

Compound | Activity
CC/C=C/[C@H](CC)C/C(=C/[C@@]1(CC)C[C@H](CC)[C@H](CC(=O)O)OO1)CC [PLAKORTIDE N] | Active

Test system: not listed separately
Assay: Selectivity index, ratio of mouse peritoneal macrophages to Antitrypanosomal activity against Trypanosoma cruzi Y
Settings: not given

Compound | Selectivity index
CC/C=C/[C@H](CC)C/C(=C/[C@@]1(CC)C[C@H](CC)[C@H](CC(=O)O)OO1)CC [PLAKORTIDE N] | 7.1

Test system: Leishmania chagasi
Assay: Induction of morphological changes in Leishmania chagasi promastigotes assessed as nuclear destruction with chromatin decondensation at 17 ug/ml after 5 hrs by electron microscopy
Format: functional, organism-based
Settings: not given
Outline: as §1

Compound | Activity
CC/C=C/[C@H](CC)C/C(=C/[C@@]1(CC)C[C@H](CC)[C@H](CC(=O)O)OO1)CC [PLAKORTIDE N] | Active

Test system: not listed separately
Assay: Antiinflammatory activity in rat neonatal brain microglia cells assessed as phorbol 12-myristate 13-acetate-stimulated thromboxane B2 release
Format: functional, cell-based
Settings: not given
Outline: (§2)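 Rat neonatal brain microglia, 2 × 10^5 cells per well, primed with E. coli LPS (0.3 ng/mL) for 17 h at 35.9 °C in 5% CO2. Cells were washed with HBSS, exposed to compounds (0.1–10 µM) or DMSO vehicle for 15 min, then stimulated with PMA (1 µM) for 70 min. O2-, TXB2 and LDH release were measured, duplicates, two independent experiments. IC50 for O2- and TXB2. LDH50 is the concentration giving 50% of the LDH release seen with 0.1% Triton X-100.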

Compound | IC50 [µM]
CC/C=C/[C@H](CC)C/C(=C/[C@@]1(CC)C[C@H](CC)[C@H](CC(=O)O)OO1)CC [PLAKORTIDE N] | 0.93

Test system: Leishmania chagasi
Assay: Induction of morphological changes in Leishmania chagasi promastigotes assessed as mitochondrial swelling at 17 ug/ml after 3 hrs by electron microscopy
Format: functional, organism-based
Settings: not given
Outline: as §1

Compound | Activity
CC/C=C/[C@H](CC)C/C(=C/[C@@]1(CC)C[C@H](CC)[C@H](CC(=O)O)OO1)CC [PLAKORTIDE N] | Active

Test system: Leishmania chagasi
Assay: Induction of morphological changes in Leishmania chagasi promastigotes assessed as abnormal chromatin at 17 ug/ml after 3 hrs by electron microscopy
Format: functional, organism-based
Settings: not given
Outline: as §1

Compound | Activity
CC/C=C/[C@H](CC)C/C(=C/[C@@]1(CC)C[C@H](CC)[C@H](CC(=O)O)OO1)CC [PLAKORTIDE N] | Active

Test system: not listed separately
Assay: Toxicity in BALB/c mouse erythrocytes assessed as hemolysis at 6.25 ug/ml after 2 hrs
Format: cell-based, Erythrocyte
Settings: read-out: Activity
Outline: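 A 3% suspension of BALB/c mouse erythrocytes incubated with compounds for 2 h at 25 °C. Supernatant absorbance read at 550 nm.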

Compound | hemolysis at 2 h, 6.25 ug/ml [%]
CC/C=C/[C@H](CC)C/C(=C/[C@@]1(CC)C[C@H](CC)[C@H](CC(=O)O)OO1)CC [PLAKORTIDE N] | 0

Test system: Leishmania chagasi
Assay: Antileishmanial activity against Leishmania chagasi intracellular amastigotes infected in hamster macrophages after 48 hrs […]
Format: functional, organism-based
Settings: not given
Outline: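 Intracellular amastigotes tested in infected macrophages, with pentavalent antimony as standard. Amastigotes were obtained from hamster spleens 60–70 days postinfection. Parasite burden was scored as the mean number of amastigotes per macrophage over 500 cells. Result expressed as IC50.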

Compound | IC50 [µg/mL]
MEGLUMINE ANTIMONATE | 21

Same assay, conditions: Leishmania chagasi, 48 h; read-out: IC50

Compound | IC50 [µg/mL]
CC/C=C/[C@H](CC)C/C(=C/[C@@]1(CC)C[C@H](CC)[C@H](CC(=O)O)OO1)CC [PLAKORTIDE N] | 0.5 (≈ 1.36 µM)

Test system: Leishmania chagasi
Assay: Induction of morphological changes in Leishmania chagasi promastigotes assessed as flagellar blebs at 17 ug/ml after 3 hrs by electron microscopy
Format: functional, organism-based
Settings: not given
Outline: as §1

Compound | Activity
CC/C=C/[C@H](CC)C/C(=C/[C@@]1(CC)C[C@H](CC)[C@H](CC(=O)O)OO1)CC [PLAKORTIDE N] | Active

Test system: Leishmania chagasi
Assay: Antileishmanial activity against Leishmania chagasi promastigotes infected in hamster after 48 hrs by MTT assay
Format: functional, organism-based
Settings: not given
Outline: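 Promastigotes maintained in M-199 with 10% calf serum and 0.25% hemin at 24 °C, seeded at 1 × 10^6 cells/well. Incubated with 0.488–500 µg/mL for 48 h at 24 °C, pentamidine as standard. Viability by MTT at 570 nm.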

Compound | IC50 [µg/mL]
N=C(N)c1ccc(OCCCCCOc2ccc(C(=N)N)cc2)cc1 [PENTAMIDINE] | 0.1 (≈ 0.294 µM)
CC/C=C/[C@H](CC)C/C(=C/[C@@]1(CC)C[C@H](CC)[C@H](CC(=O)O)OO1)CC [PLAKORTIDE N] | 1.9 (≈ 5.18 µM)

Test system: Leishmania chagasi
Assay: Induction of morphological changes in Leishmania chagasi promastigotes assessed as cell membrane detachment at 17 ug/ml after 5 hrs by electron microscopy
Format: functional, organism-based
Settings: not given
Outline: as §1

Compound | Activity
CC/C=C/[C@H](CC)C/C(=C/[C@@]1(CC)C[C@H](CC)[C@H](CC(=O)O)OO1)CC [PLAKORTIDE N] | Active

Test system: not listed separately
Assay: Antiinflammatory activity in rat neonatal brain microglia cells assessed as drug level causing 50% LDH release
Format: functional, cell-based
Settings: not given
Outline: as §2

Compound | IC50 [µM]
CC/C=C/[C@H](CC)C/C(=C/[C@@]1(CC)C[C@H](CC)[C@H](CC(=O)O)OO1)CC [PLAKORTIDE N] | > 10

Test system: Trypanosoma cruzi
Assay: Antitrypanosomal activity against Trypanosoma cruzi Y infected in […] LLC-MK2 cells after 24 hrs by MTT assay
Format: functional, organism-based
Settings: LLC-MK2, 24 h
Outline: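 Free trypomastigotes (Y strain) from LLC-MK2 cultures, seeded at 1 × 10^6 cells/well. Incubated up to 100 µg/mL for 24 h at 37 °C in 5% CO2, benznidazole as standard. Viability by MTT conversion, formazan extracted with 10% SDS for 18 h at 24 °C. IC50 in µg/mL.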

Compound | IC50 [µg/mL]
O=C(Cn1ccnc1[N+](=O)[O-])NCc1ccccc1 [BENZNIDAZOLE] | 36.3 (≈ 139 µM)
CC/C=C/[C@H](CC)C/C(=C/[C@@]1(CC)C[C@H](CC)[C@H](CC(=O)O)OO1)CC [PLAKORTIDE N] | 2.3 (≈ 6.27 µM)

Test system: not listed separately
Assay: Cytotoxicity against human macrophages after 48 hrs by MTT assay
Format: cell-based, Macrophage
Settings: Homo sapiens, Macrophage, 48 h; read-out: IC50

Compound | IC50 [µg/mL]
N=C(N)c1ccc(OCCCCCOc2ccc(C(=N)N)cc2)cc1 [PENTAMIDINE] | 8.7 (≈ 25.6 µM)
CC/C=C/[C@H](CC)C/C(=C/[C@@]1(CC)C[C@H](CC)[C@H](CC(=O)O)OO1)CC [PLAKORTIDE N] | 16.6 (≈ 45.3 µM)

Same assay, conditions: macrophage

Compound | IC50 [µg/mL]
MEGLUMINE ANTIMONATE | > 1000

Test system: Macrophage
Assay: Induction of nitric oxide in BALB/c mouse peritoneal macrophages at 4 ug/mL after 24 hrs by griess assay
Format: functional, cell-based
Settings: not given
Outline: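 Peritoneal macrophages incubated 24 h at 37 °C with compound at 4 µg/mL. LPS at 50 µg/mL served as the internal activation control. NO measured by Griess reaction, absorbance at 540 nm.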

Compound | Activity
CC/C=C/[C@H](CC)C/C(=C/[C@@]1(CC)C[C@H](CC)[C@H](CC(=O)O)OO1)CC [PLAKORTIDE N] | inactive

Test system: not listed separately
Assay: Antiinflammatory activity in rat neonatal brain microglia cells assessed as phorbol 12-myristate 13-acetate-stimulated superoxide release
Format: functional, cell-based
Settings: not given
Outline: as §2

Compound | IC50 [µM]
CC/C=C/[C@H](CC)C/C(=C/[C@@]1(CC)C[C@H](CC)[C@H](CC(=O)O)OO1)CC [PLAKORTIDE N] | > 10

Test system: Leishmania chagasi
Assay: Induction of morphological changes in Leishmania chagasi promastigotes assessed as nuclear membrane blebs at 17 ug/ml after 5 hrs by electron microscopy
Format: functional, organism-based
Settings: not given
Outline: as §1

Compound | Activity
CC/C=C/[C@H](CC)C/C(=C/[C@@]1(CC)C[C@H](CC)[C@H](CC(=O)O)OO1)CC [PLAKORTIDE N] | Active
